Source: PubChem
PAFAH2 inh: PAFAH2 (human) inhibition; recombinant PAFAH2, FP-rhodamine activity probe, fluorescence polarization; 340,000 tested, 0.99% active; Q99487; inhibition, % at 3.39 µM;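 active = inhibition above the mean over all tested compounds plus 3 SD, cut at about 30% in these data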;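 note: inhibitors block probe labeling of enzyme so polarization drops; 0% = enzyme with DMSO and 100% = wells lacking PAFAH2 protein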
PAFAH1B2 inh: PAFAH1B2 (human) inhibition; recombinant PAFAH1B2, FP-rhodamine activity probe, fluorescence polarization; inhibition, % at 3.39 µM; P68402; 340,000 tested, 1.2% active; AID 492953;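 active = inhibition above the mean of all tested compounds plus 3 SD, cut at about 24% in these data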;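 note: 0% = enzyme with DMSO and 100% = wells lacking PAFAH1B2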
pPAFAH inh: inhibitors of human plasma PAF acetylhydrolase (pPAFAH) | inhibition, % at 3.39 µM | Q13093 | AID 463082 | 330,000 tested, 1.5% active | recombinant pPAFAH, FP-rhodamine probe fluorescence polarization;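 active = inhibition above the mean inhibition across the screen plus 3 SD, cut at about 25% in these data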;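 note: inhibitors block binding of the rhodamine activity-based probe so polarization drops; 0% = enzyme with DMSO and 100% = wells lacking pPAFAH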
Target sequence (Q13093 whole entry, looked up): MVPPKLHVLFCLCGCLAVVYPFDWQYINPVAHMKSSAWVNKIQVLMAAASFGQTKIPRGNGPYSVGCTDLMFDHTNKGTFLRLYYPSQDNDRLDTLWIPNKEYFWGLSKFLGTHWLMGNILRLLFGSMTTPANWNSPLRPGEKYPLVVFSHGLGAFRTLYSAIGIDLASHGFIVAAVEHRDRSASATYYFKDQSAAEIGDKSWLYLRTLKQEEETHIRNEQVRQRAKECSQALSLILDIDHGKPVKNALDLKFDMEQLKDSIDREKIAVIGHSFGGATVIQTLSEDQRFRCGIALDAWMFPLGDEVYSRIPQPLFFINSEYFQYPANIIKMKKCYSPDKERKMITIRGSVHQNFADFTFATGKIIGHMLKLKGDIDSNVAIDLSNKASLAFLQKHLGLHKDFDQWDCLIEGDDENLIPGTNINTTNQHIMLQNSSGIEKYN
Apaf1 inhib: blocks human Apaf-1 apoptosome activity; O14727; inhibition, % at 20 µM; reconstituted apoptosome caspase-3 activity, DEVD-Rh110 fluorescence; 330,000 tested, 0.71% active; active = inhibition of at least 40% at 20 µM;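 note: plate controls were DMSO wells for no effect and DEVD-CHO caspase inhibitor wells for full effect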
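System – cell-free apoptosome with Apaf-1, procaspase-3 and caspase-9 · Buffer or medium – pH 7.5 Hepes buffer with CHAPS, BSA, DTT · Also added – cytochrome c with DEVD-Rh110 · Times – 30 min compound preincubation, 50 min activation, room temperature · Technique – Rh110 fluorescence intensity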
PAFAH1B3 FP inh: inhibitors of human PAFAH1B3; recombinant PAFAH1B3, FP-rhodamine probe, fluorescence polarization; inhibition, % at 3.39 µM; 340,000 tested, 0.28% active;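 active = inhibition above the screen-wide average of all tested compounds plus 3 SD, cut at about 25% in these data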;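 note: 0% = enzyme with DMSO only and 100% = wells lacking PAFAH1B3 protein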
pPAFAH FP conf: pPAFAH (human) inhibition, confirmed; 2,300 tested, 72% active; inhibition, % at 3.39 µM; recombinant pPAFAH, FP-Rh probe fluorescence polarization; shares compounds with pPAFAH inh;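 active = mean inhibition of the triplicate above the hit cutoff set for the earlier primary screen, cut at about 25% in these data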;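 note: 0% = enzyme with DMSO and 100% = wells lacking pPAFAH enzyme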
* hit, by the source's call; · = no result given. An excerpt weighted towards active compounds, which were near 3.1% of everything screened.

SMILES	PAFAH2 inh	PAFAH1B2 inh	pPAFAH inh	Apaf1 inhib	PAFAH1B3 FP inh	pPAFAH FP conf
COc1cc(CC(=O)NCC2CCCCC2)cc(OC)c1OC	4	2	10	2	9	·
CCOc1ccc(CCNC(=O)C2CCCN(S(=O)(=O)N3CC(C)CC(C)C3)C2)cc1OCC (stereo not drawn)	2	6	3	11	7	·
COc1ccc(C(=O)c2sc(NC(C)C)nc2N)cc1OC	4	3	1	1	8	·
COc1ccc(NS(=O)(=O)c2ccc3c(c2)[C@H]2C=CC[C@H]2[C@@H](c2ccc(C(=O)O)cc2)N3)cc1	68*	31*	74*	8	46*	66*
O=C(COC(=O)/C=C/C(=O)OCC(=O)Nc1ccccc1F)Nc1ccccc1F	5	2	2	-4	-2	·
Cc1ccc(OCCN2CCCC2)cc1	5	-1	4	-6	7	·
CC(=O)NC12CC3CC(C1)CC(C(=O)Nc1c(C)n(C)n(-c4ccccc4)c1=O)(C3)C2	-3	10	-1	3	8	·
COc1ccc2c(c1)cc(C(=O)N/N=C/c1c(O)c(C(=O)O)cc3ccccc13)n2C	39*	23	59*	19	29*	84*
C[C@H](CO)N1C[C@H](C)[C@@H](CN(C)C(=O)NC2CCCCC2)Oc2c(NC(=O)CCC(F)(F)F)cccc2C1=O	10	4	2	-9	8	·
COc1ccc(CCNC(=O)c2cc(-c3ccco3)nc3ccccc23)cc1	·	·	36*	19	·	15
O=C(CSc1nc2cc([N+](=O)[O-])ccc2n1-c1ccccc1)NCc1ccc2c(c1)OCO2	3	-6	44*	14	4	37*
Cc1ccc(N2C(=O)CC(Cc3cc(C)cc(C)c3)C2=O)cc1 (stereo not drawn)	-6	3	50*	-5	0	5
COc1ccc(Br)cc1CN(C)CC(=O)NCc1ccc(F)cc1	5	9	7	11	11	·
CC(C)(C)C#CC(CCc1ccccc1)OS(N)(=O)=O (stereo not drawn)	·	·	5	11	·	·
Oc1ccc(Br)cc1CNc1cnc2ccccc2c1	0	0	1	11	17	·
Cc1ccc(S(=O)(=O)N2CCN(C(=O)CCC(=O)Nc3ccc(Br)c(C)c3)CC2)cc1	23	8	·	·	-4	·
O=C(O)c1ccccc1Nc1ccccc1C(=O)O	-1	-1	3	-1	-3	·
O=C(Nc1cc(S(=O)(=O)N2CCOCC2)ccc1Cl)c1cc2ccccc2o1	-1	4	4	8	5	·
Cc1ccc(N=Cc2cc(Cc3ccccc3Cl)cc([N+](=O)[O-])c2O)c(O)c1	12	9	48*	29	8	62*
O=C1CCCC(O)=C1N=Nc1c(Cl)cc(C(F)(F)F)cc1Cl	64*	35*	39*	-7	37*	11
COc1ccc2sc(-c3ccc(N(C)C)cc3)c(C#Cc3cncn3C)c2c1	6	12	42*	31	19	38*
O=[N+]([O-])c1cccc(SSc2cccc([N+](=O)[O-])c2)c1	4	2	·	·	4	·
Cn1c(N)c(C(=O)COC(=O)c2ccccc2C(=O)c2ccc(Cl)cc2)c(=O)n(C)c1=O	2	5	-12	17	5	·
Cc1cccc(NS(=O)(=O)c2ccc3[nH]c(=O)oc3c2)c1C	3	-3	68*	-3	12	70*
COc1ccc(Br)cc1/C=c1\sc2nc(-c3ccco3)nn2c1=O	0	-6	44*	26	-5	20
SMILES	PAFAH2 inh	PAFAH1B2 inh	pPAFAH inh	Apaf1 inhib	PAFAH1B3 FP inh	pPAFAH FP conf
COc1ccc(C(CCN2CCN(c3ccccc3)CC2)c2c(OC)cc(OC)c3c(-c4ccccc4)cc(=O)oc23)cc1 (stereo not drawn)	0	5	6	16	5	·
Cc1ccccc1C(=O)NNC(=O)C1CC(=O)N(Cc2ccccc2)C1 (stereo not drawn)	9	0	4	3	4	·
O=C1c2cccc3c([N+](=O)[O-])ccc(c23)C(=O)N1c1ccc(Cl)cn1	8	12	7	12	34*	·
COc1ccc(/C(C)=N/NC(=O)CNC(=O)/C=C\c2ccccc2)c(OC)c1	-4	3	-1	16	3	·
COc1ccc(CCNC(=O)CN2C(=O)NC3(CCOc4ccccc43)C2=O)cc1 (stereo not drawn)	10	5	·	5	5	·
C=CCSC1=N/C(=C\C=C\c2ccco2)C(=O)S1	33*	6	61*	30	13	18
CN(C)c1ccc(C(=O)OCC(=O)N2CCCC2)cc1	26	-5	8	-3	-3	·
COP(=O)(OC)c1nc(-c2cccc3ccccc23)oc1NCCc1ccccc1	4	3	38*	24	8	31*
CC(C)(C)c1ccc(OCc2ccc(C(=O)N/N=C/c3ccc(O)c(O)c3)cc2)cc1	2	-8	43*	16	17	74*
Cn1c(=O)n(C)c2cc(NC(=O)CSc3nc4ccccc4c(=O)[nH]3)ccc21	-3	5	5	1	0	·
c1ccc(-c2csc(NC3CCCCC3)n2)cc1	0	3	4	19	-4	·
O=C(COC(=O)c1c2c(nc3ccccc13)/C(=C/c1cccc([N+](=O)[O-])c1)CCC2)NC1CCS(=O)(=O)C1 (stereo not drawn)	-15	-2	38*	11	-8	44*
O=S(=O)(Nc1ccc2c(c1)nc1n2CCN(Cc2ccccc2)C1)c1ccc(Cl)cc1	4	33*	38*	29	-3	7
CSc1nnc(N2C(=O)C(O)=C(C(=O)c3ccco3)C2c2cccc(Cl)c2)s1 (stereo not drawn)	16	6	-5	·	5	·
CC(=O)C(C(C)=O)c1c(Cl)c(O)c(O)c2c(C(=O)c3ccccc3)coc12	10	0	59*	34	-9	45*
CCS(=O)(=O)N1CCN(C(=O)c2cccc3ccccc23)CC1	4	2	-1	3	4	·
CNc1ccc(Br)cc(C(=O)/C=C/c2cc(OC)ccc2OC)c1=O	27	1	38*	27	18	24
O=C(Oc1nsnc1N1CCCCC1)N1CCOCC1	28	5	79*	6	7	73*
CCCCOc1ccc(Br)cc1/C(C)=N/NC1=NCCN1	-3	5	8	11	4	·
CCCCOc1ccc(-c2cc(C(=O)NNC(=S)NCC)c3ccccc3n2)cc1	0	1	42*	12	12	51*
Cc1ccc(NC(=O)c2ccc(Nc3c([N+](=O)[O-])cc([N+](=O)[O-])cc3[N+](=O)[O-])cc2)cc1	9	14	52*	3	27*	51*
COc1cc(NC(=O)CCc2nnc3ccc(N4CCC5(CC4)OCCO5)nn23)cc(OC)c1	-6	-1	-3	11	0	·
CC(C)(C)S(=O)(=O)/C(C#N)=N/Nc1ccc(Cl)cc1	2	6	35*	-6	10	37*
